Measurements as given in ChEMBL document CHEMBL1123059, “2-(beta-Arylethylamino)- and 4-(beta-arylethylamino)quinazolines as phosphodiesterase inhibitors” (J Med Chem, 1985).

Legend:
Cavia porcellus [1] = species: Cavia porcellus; test: Percentage relaxation of guinea pig tracheal preparation relative to papaverine at 84 uM; type: functional, Trachea
Method in brief: (§1)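 Spiral trachea strips from female Hartley guinea pigs (300-500 g) were held in Krebs-Henseleit at 37 °C under 95% O2/5% CO2. Cumulative doses of the hydrochloride salt were given, then papaverine 10 μg/mL as the supramaximal reference. Relaxation at the stated concentration is given as % of papaverine maximum, with vehicle-corrected controls.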

[2] = molecular target: cAMP phosphodiesterase (Bos taurus); test: Inhibition of bovine heart cAMP-phosphodiesterase
[3] = system: cAMP phosphodiesterase (Bos taurus); test: Ratio of Ki/Km for inhibition of bovine heart cAMP-phosphodiesterase
Cavia porcellus [4] = species: Cavia porcellus; test: Relaxation in guinea pig tracheal preparation relative to papaverine, range 52.5-75.9; type: functional; settings: Trachea, read-out: ED50 (the source's name)
[5] = molecular target: cAMP phosphodiesterase (Bos taurus); test: Inhibition of bovine heart cAMP-phosphodiesterase; remark: listed apart in the source
Cavia porcellus [6] = species: Cavia porcellus; test: Relaxation in guinea pig tracheal preparation relative to papaverine, range 63.1-79.4; type: functional; settings: Trachea, read-out: ED50 (the source's name)
Cavia porcellus [7] = species: Cavia porcellus; test: Relaxation in guinea pig tracheal preparation relative to papaverine, range 33.1-91.2; type: functional; settings: Trachea, read-out: ED50 (the source's name)
Cavia porcellus [8] = species: Cavia porcellus; test: Percentage relaxation of guinea pig tracheal preparation relative to papaverine at 42 uM; type: functional, Trachea; method in brief: as §1
Cavia porcellus [9] = species: Cavia porcellus; test: Percentage relaxation of guinea pig tracheal preparation relative to papaverine at 20 uM; type: functional, Trachea; method in brief: as §1
Cavia porcellus [10] = species: Cavia porcellus; test: Relaxation in guinea pig tracheal preparation relative to papaverine; type: functional; settings: Trachea, read-out: ED50 (the source's name)
Cavia porcellus [11] = species: Cavia porcellus; test: Relaxation in guinea pig tracheal preparation relative to papaverine, range 162-589; type: functional; settings: Trachea, read-out: ED50 (the source's name)
Cavia porcellus [12] = species: Cavia porcellus; test: Percentage relaxation of guinea pig tracheal preparation relative to papaverine at 98 uM; type: functional, Trachea; method in brief: as §1
Cavia porcellus [13] = species: Cavia porcellus; test: Percentage relaxation of guinea pig tracheal preparation relative to papaverine at 70 uM; type: functional, Trachea; method in brief: as §1

SMILES	IC50 [2] [µM]	Ratio [3]	IC50 [5] [µM]	other results
CCN(CC)c1nc(NCC(O)c2ccc(O)c(CO)c2)c2cc(OC)c(OC)cc2n1.Cl (stereo not drawn)		0.81	428	EC50 (Cavia porcellus [4]): 63.1 µM
Cn1c(=O)c2nc[nH]c2n(C)c1=O [THEOPHYLLINE]				EC50 (Cavia porcellus [6]): 70.8 µM
CCN(CC)c1nc(NCC(O)c2ccc(O)c(CO)c2)nc2cc(OC)c(OC)cc12.Cl (stereo not drawn)	339	0.69		Max relaxation (Cavia porcellus [8]): 36%
CCN(CC)c1nc(NCC(O)c2cccc(O)c2)c2cc(OC)c(OC)cc2n1.Cl (stereo not drawn)		0.73	610	Max relaxation (Cavia porcellus [9]): 28%
CCN(CC)c1nc(NCC(O)c2cc(O)cc(O)c2)nc2cc(OC)c(OC)cc12.Cl (stereo not drawn)	432	0.43		EC50 (Cavia porcellus [10]): 26.9 µM
CCN(CC)c1nc(NCC(O)c2ccccc2)c2cc(OC)c(OC)cc2n1 (stereo not drawn)		0.64	350	Max relaxation (Cavia porcellus [12]): 46%

The next lines start with results.

IC50 [2] [µM]	Ratio [3]	IC50 [5] [µM]	SMILES	other results
295	1.15		CCN(CC)c1nc(NCC(O)c2cccc(O)c2)nc2cc(OC)c(OC)cc12 (stereo not drawn)	Max relaxation (Cavia porcellus [1]): 11.5%
328	1.88		CCN(CC)c1nc(NCC(O)c2ccccc2)nc2cc(OC)c(OC)cc12 (stereo not drawn)	EC50 (Cavia porcellus [7]): 49 µM
	0.054	87	CCN(CC)c1nc(NCCc2ccccc2)nc2cc(OC)c(OC)cc12	EC50 (Cavia porcellus [11]): 234 µM
16	0.107		CCN(CC)c1nc(NCCc2ccccc2)c2cc(OC)c(OC)cc2n1	Max relaxation (Cavia porcellus [13]): 29%
